The text below walks through data of ChEMBL document CHEMBL1142896, “The synthesis of amphipathic prodrugs of 1,2-diol drugs with saccharide conjugates by high regioselective enzymatic protocol” (Bioorg Med Chem, 2007).

As a reminder, the Log D is the decadic logarithm of the distribution of all forms, ionised or not, between an organic phase and buffer at a given pH. One may read the LogP as the decadic logarithm of the partition coefficient of the neutral form, usually between octanol and water. Low readings indicate a more hydrophilic compound, high ones a more lipophilic compound. One may read the half-life as the time needed for the level to fall by half in the phase considered. Read a low half-life as rapid decline.

The nature of data set [1]: Distribution coefficient, log D at pH 7.4. The class given is physicochemical. The conditions noted are these: octanol/water. The procedure, abridged:
(§1)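 Shake-flask partitioning between n-octanol and phosphate buffer pH 7.4; phases mixed 15 min, centrifuged at 1 · 10⁴ rpm for 5 min, separated. Each layer diluted tenfold and analysed by HPLC (UV detection 228–232 nm, methanol/water 80:20 eluent). D7.4 calculated from the layer concentrations; triplicate, mean reported.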

A short description of data set [2]: Partition coefficient, log P of the compound. Format: physicochemical. The conditions noted are these: octanol/water. The procedure, abridged: as §1
Data set [3] can be described thus: Half life of hydrolysis in phosphate buffer at pH 7.4. The class given is ADME. A digest of the protocol:
(§2)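 Non-enzymatic chemical hydrolysis at 37 °C in 0.2 M hydrochloric acid buffer pH 1.2 (simulated gastric fluid) or 0.2 M phosphate buffer pH 7.4. 25 mM dioxane stock diluted 1:10 into thermostated buffer. Remaining ester followed by HPLC. Pseudo-first-order k_obsd fitted, and t1/2 derived from it.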

Data set [4] can be described thus: Half life of hydrolysis in hydrochloric acid buffer at pH 1.2. The class given is ADME. A digest of the protocol:
as §2

For the compound `NC(=O)OCC(O)COc1ccc(Cl)cc1` (stereo unspecified) [CHLORPHENESIN CARBAMATE], the “Log D” value in data set [1] is recorded as 1.44. The same compound had a LogP in data set [2] of 1.44.

For `Cc1ccccc1OCC(O)CO` (stereo unspecified) [MEPHENESIN], the half-life in data set [3] was 19.9 h; in data set [4], 8.75 h. Further, the “Log D” value in data set [1] came to 1.09. For the same compound, the LogP in data set [2] was 1.09.
